Among the data in ChEMBL document CHEMBL1156664, “Frajunolides E-K, briarane diterpenes from Junceella fragilis” (J Nat Prod, 2008) are IC50 and inhibition values, retold here.

Values after ≈ are worked out from the molar mass of the structure shown.

For one assay, the system named is HeLa. Nature of the assay: Cytotoxicity against human HeLa cells by MTT assay. In kind it is functional, cell-based.
For another assay, the system named is HEp-2. The experiment in a line: Cytotoxicity against human Hep2 cells by MTT assay. In kind it is functional, cell-based. For orientation: Tetrazolium dyes change colour on reduction, which living cells bring about.
Assay [1] in a line: Cytotoxicity against human Doay cells by MTT assay. In kind it is functional, cell-based.
The next assay concerns WiDr. Nature of the assay: Cytotoxicity against human WiDr cells by MTT assay. In kind it is functional, cell-based.
Assay [2] can be described thus: Antiinflammatory activity against FMLP/CB stimulated human neutrophils assessed as inhibition of elastase release relative to control. Conditions: Neutrophil. In kind it is functional, cell-based. The method in brief: (§1)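 Neutrophils were supplemented with 100 µM MeO-Suc-Ala-Ala-Pro-Val-p-nitroanilide at 6 × 10^5/mL, equilibrated 2 min at 37 °C, then given compound for 5 min. They were activated with FMLP (100 nM)/CB (0.5 µg/mL), and A405 was followed continuously. The initial rate is expressed relative to the FMLP/CB-activated DMSO control. Mean ± SEM, n = 3.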

The nature of assay [3]: Antiinflammatory activity against FMLP/CB stimulated human neutrophils assessed as inhibition of superoxide anion generation relative to control. The format is functional, cell-based. Conditions: Neutrophil. The method in brief: (§2)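 Human neutrophils were isolated by dextran sedimentation and Ficoll centrifugation. Cells were given 0.5 mg/mL ferricytochrome c and 1 mM Ca2+, equilibrated 2 min at 37 °C, then treated with compound for 5 min. CB (1 µg/mL) was added 3 min before 100 nM FMLP for 10 min. Superoxide was measured as SOD-inhibitable ferricytochrome c reduction. Mean ± SEM, n = 3.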

Assay [4] in a line: Antiinflammatory activity against FMLP/CB stimulated human neutrophils assessed as inhibition of elastase release at 10 ug/mL relative to control. In kind it is functional. Conditions: Neutrophil. The method in brief: as §1
A short description of assay [5]: Antiinflammatory activity against FMLP/CB stimulated human neutrophils assessed as inhibition of superoxide anion generation at 10 ug/mL relative to control. The format is functional. Particulars: Neutrophil. The method in brief: as §2

As to `C=C1C[C@H](OC(C)=O)[C@H](OC(C)=O)[C@]2(C)[C@@H](OC(C)=O)CC/C(C)=C\[C@@H]3OC(=O)[C@H](C)[C@@]3(O)[C@@H](OC(C)=O)[C@@H]12` (relative stereo) [FRAJUNOLIDE E], the IC50 (as a rule, the concentration that gives 50% inhibition) in the assay on HeLa is more than 20 µg/mL; in the assay on HEp-2, more than 20 µg/mL; in assay [1] it was more than 20 µg/mL; in the assay with WiDr it was more than 20 µg/mL; in assay [2], 27.4 µg/mL (≈ 49.8 µM); in assay [3] it was 17.5 µg/mL (≈ 31.8 µM).
With `C=C1C[C@H](OC(C)=O)[C@H](OC(C)=O)[C@]2(C)[C@@H](OC(C)=O)C[C@@]3(O)O[C@]4([C@@H](C)C(=O)O[C@H]4[C@@H](Cl)C3=C)[C@@H](OC(C)=O)[C@@H]12` (relative stereo) [FRAJUNOLIDE F], the figures for the inhibition at 10 µg/mL in assay [4] and in assay [5] were 10.4% and 7.4%, respectively. The IC50 (with HeLa; in the assay on HEp-2; in assay [1]; with WiDr) was more than 20 µg/mL each time.
Consider `C=C1/C=C\[C@H](OC(=O)COC(=O)CC(C)C)[C@@]2(C)[C@@H](OC(C)=O)CC[C@]3(CO3)[C@@H]2[C@H](OC(C)=O)[C@]2(O)[C@@H](C)C(=O)O[C@H]2[C@H]1Cl` (relative stereo) [FRAJUNOLIDE G], for which the inhibition (as a rule, the change of the read-out against control, counted positive when it falls) at 10 µg/mL is 8.3% in assay [4] and -7.5% in assay [5]. Besides, the IC50 (with HeLa; in the assay with HEp-2; in assay [1]; in the assay with WiDr) was more than 20 µg/mL each time.
For the compound `C=C1C[C@H](OC(C)=O)[C@H](OC(C)=O)[C@]2(C)[C@@H](OC(C)=O)/C=C/C(=C)[C@H](Cl)[C@@H]3OC(=O)[C@H](C)[C@@]3(O)[C@@H](OC(C)=O)[C@@H]12` (relative stereo) [FRAJUNOLIDE H], the inhibition at 10 µg/mL was 0.1% in assay [4] and -1.9% in assay [5]. Further, the IC50 (with HeLa; in the assay on HEp-2; in assay [1]; in the assay with WiDr) was more than 20 µg/mL each time.
Consider `C=C1/C=C/[C@H](OC(C)=O)[C@@]2(C)[C@@H](OC(C)=O)[C@@H](OC(C)=O)C[C@]3(CO3)[C@@H]2[C@H](OC(C)=O)[C@]2(O)[C@@H](C)C(=O)O[C@H]2[C@H]1Cl` (relative stereo) [FRAJUNOLIDE I], for which the inhibition at 10 µg/mL was 18.2% in assay [4] and -10.3% in assay [5]. In addition, the IC50 (in the assay on HeLa; in the assay with HEp-2; in assay [1]; with WiDr) was more than 20 µg/mL each time.
Turning to `C=C1[C@@H]2[C@H](OC(C)=O)[C@@]3(O)[C@H](/C=C(/C)CC[C@H](OC(C)=O)[C@@]2(C)[C@@H](OC(C)=O)C[C@H]1OC(=O)CC)OC(=O)[C@@H]3C` (relative stereo) [FRAJUNOLIDE J], the inhibition at 10 µg/mL in assay [4] came out at 19.9%; in assay [5] it was 20.1%. Also, the IC50 (with HeLa; in the assay with HEp-2; in assay [1]; with WiDr) was more than 20 µg/mL throughout.
On to `C=C1CC[C@H](OC(C)=O)[C@]2(C)[C@@H](OC(=O)COC(=O)CC(C)C)/C=C\C(=C)[C@H](Cl)[C@@H]3OC(=O)[C@H](C)[C@@]3(O)[C@@H](OC(C)=O)[C@@H]12` (relative stereo) [FRAJUNOLIDE K], for which the inhibition at 10 µg/mL in assay [4] stood at 8%; in assay [5], 2.4%. In addition, the IC50 (in the assay with HeLa; in the assay with HEp-2; in assay [1]; in the assay on WiDr) was more than 20 µg/mL throughout.
Take `CC[C@@]1(O)C(=O)OCc2c1cc1n(c2=O)Cc2cc3ccccc3nc2-1` [CAMPTOTHECIN]: the IC50 was 0.19 µg/mL (≈ 0.545 µM) in the assay on HeLa, 0.02 µg/mL (≈ 0.0574 µM) in the assay with HEp-2, 0.08 µg/mL (≈ 0.23 µM) in assay [1] and 0.07 µg/mL (≈ 0.201 µM) in the assay on WiDr.
Consider `O=c1c(-c2ccc(O)cc2)coc2cc(O)cc(O)c12` [GENISTEIN], for which the inhibition at 10 µg/mL is 51.6% in assay [4] and 65% in assay [5].
